Test results published in ChEMBL document CHEMBL1649115, “Enhanced susceptibility to antifungal oligopeptides in yeast strains overexpressing ABC multidrug efflux pumps” (Antimicrob Agents Chemother, 2008).
Converted amounts (≈) assume the structure as drawn. Residues, ends and D or L forms follow the SMILES beside them.

Key:
Saccharomyces cerevisiae [1] = experiment: Antifungal activity against Saccharomyces cerevisiae ADCDR2 expressing Candida albicans CDR2 efflux pump in YNBG medium containing 1 mg/ml […] after 24 hrs by microdilution method; format: functional; details: ADCDR2, 24 h
Saccharomyces cerevisiae [2] = experiment: Antifungal activity against wild type Saccharomyces cerevisiae ATCC 9763 in YNBG medium containing 1 mg/ml […] after 24 hrs by microdilution method; format: functional; details: ATCC 9763, 24 h
Candida albicans [3] = experiment: Antifungal activity against fluconazole sensitive Candida albicans isolate Gu4 in RPMI-1640 buffered medium after 24 hrs by microdilution method; format: functional; details: Candida albicans, isolate Gu4, 24 h; read-out: MIC
Summary of the method: (§1)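 C. albicans cells were grown in 2% glucose, 1% yeast extract, 1% Bacto peptone medium before testing. […] CARE-2 fingerprinting confirmed that each pair is a single strain.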

Saccharomyces cerevisiae [4] = experiment: Antifungal activity against Saccharomyces cerevisiae ADMDR1 expressing Candida albicans MDR1 efflux pump in YNBG medium containing 1 mg/ml […] after 24 hrs by microdilution method; format: functional; details: ADMDR1, 24 h
Saccharomyces cerevisiae [5] = experiment: Antifungal activity against Saccharomyces cerevisiae ADCDR2 expressing Candida albicans CDR2 efflux pump in YNPG medium containing 1 mg/ml […] after 24 hrs by microdilution method; format: functional; details: ADCDR2, 24 h
Saccharomyces cerevisiae [6] = experiment: Antifungal activity against Saccharomyces cerevisiae ADCDR1 expressing Candida albicans CDR1 efflux pump in YNPG medium containing 1 mg/ml […] after 24 hrs by microdilution method; format: functional; details: ADCDR1, 24 h
Saccharomyces cerevisiae [7] = experiment: Drug uptake in Saccharomyces cerevisiae ADMDR1 expressing Candida albicans MDR1 efflux pump at 200 uM pretreated for 10 mins measured after 60 mins by fluorescamine staining; format: ADME, organism-based; details: in vivo, 1 h
Saccharomyces cerevisiae [8] = experiment: Drug uptake in Saccharomyces cerevisiae ADCDR2 expressing Candida albicans CDR2 efflux pump at 200 uM pretreated for 10 mins measured after 60 mins by fluorescamine staining; format: ADME, organism-based; details: in vivo, 1 h
Candida albicans [9] = experiment: Antifungal activity against fluconazole sensitive Candida albicans isolate B3 in RPMI-1640 buffered medium after 24 hrs by microdilution method; format: functional; details: Candida albicans, isolate B3, 24 h; read-out: MIC; summary of the method: as §1
Candida albicans [10] = experiment: Antifungal activity against wild type Candida albicans 10261 in RPMI-1640 buffered medium after 24 hrs by microdilution method; format: functional; details: Candida albicans, 10261, 24 h; read-out: MIC; summary of the method: as §1
Saccharomyces cerevisiae [11] = experiment: Drug extrusion in Saccharomyces cerevisiae ADCDR1 expressing Candida albicans CDR1 efflux pump reenergized with glucose at pH 6.0 assessed as fluorescamine-compound conjugate level after 30 mins; format: ADME, organism-based; details: in vivo, pH 6, 0.5 h
Summary of the method: (§2)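 Cells de-energized with 2-deoxy-D-glucose were loaded (200 µM, 60 min, pH 4.0), washed, and resuspended at OD660 1.0 in 50 mM phosphate pH 6.0 at 30°C. After 5-min preincubation, 10 mM glucose was added. Supernatants were sampled every 5 min and assayed with fluorescamine. Unloaded, identically treated cells gave the background control.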

Saccharomyces cerevisiae [12] = experiment: Antifungal activity against wild type Saccharomyces cerevisiae ATCC 9763 in YNPG medium containing 1 mg/ml […] after 24 hrs by microdilution method; format: functional; details: ATCC 9763, 24 h
Saccharomyces cerevisiae [13] = experiment: Drug extrusion in Saccharomyces cerevisiae ADCDR2 expressing Candida albicans CDR2 efflux pump reenergized with glucose at pH 6.0 assessed as fluorescamine-compound conjugate level after 30 mins; format: ADME, organism-based; details: in vivo, pH 6, 0.5 h; summary of the method: as §2
Saccharomyces cerevisiae [14] = experiment: Antifungal activity against Saccharomyces cerevisiae ADMDR1 expressing Candida albicans MDR1 efflux pump in YNPG medium containing 1 mg/ml […] after 24 hrs by microdilution method; format: functional; details: ADMDR1, 24 h
Saccharomyces cerevisiae [15] = experiment: Antifungal activity against Saccharomyces cerevisiae ADCDR1 expressing Candida albicans CDR1 efflux pump in YNBG medium containing 1 mg/ml […] after 24 hrs by microdilution method; format: functional; details: ADCDR1, 24 h
Saccharomyces cerevisiae [16] = experiment: Drug uptake in Saccharomyces cerevisiae ADCDR1 expressing Candida albicans CDR1 efflux pump at 200 uM pretreated for 10 mins measured after 60 mins by fluorescamine staining; format: ADME, organism-based; details: in vivo, 1 h
Saccharomyces cerevisiae [17] = experiment: Antifungal activity against Saccharomyces cerevisiae AD12345678 in YNBG medium containing 1 mg/ml […] after 24 hrs by microdilution method; format: functional; details: AD12345678, 24 h
Saccharomyces cerevisiae [18] = experiment: Drug uptake in Saccharomyces cerevisiae AD12345678 at 200 uM pretreated for 10 mins measured after 60 mins by fluorescamine staining; format: ADME, organism-based; details: in vivo, 1 h
Candida albicans [19] = experiment: Antifungal activity against fluconazole resistant Candida albicans isolate B4 overexpressing MDR1 in RPMI-1640 buffered medium after 24 hrs by microdilution method; format: functional; details: Candida albicans, isolate B4, 24 h; read-out: MIC; summary of the method: as §1
Candida albicans [20] = experiment: Antifungal activity against fluconazole resistant Candida albicans isolate Gu5 overexpressing CDR1 and CDR2 in RPMI-1640 buffered medium after 24 hrs by microdilution method; format: functional; details: isolate Gu5, 24 h
Summary of the method: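 C. albicans cells were grown in 2% glucose, 1% yeast extract, 1% Bacto peptone medium before testing. CARE-2 fingerprinting confirmed that each pair is a single strain.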

Saccharomyces cerevisiae [21] = experiment: Antifungal activity against Saccharomyces cerevisiae AD12345678 in YNPG medium containing 1 mg/ml […] after 24 hrs by microdilution method; format: functional; details: AD12345678, 24 h
Saccharomyces cerevisiae [22] = experiment: Prodrug stability in wild type Saccharomyces cerevisiae ATCC 9763 assessed as compound cleavage rate measured per mg of protein; format: ADME, organism-based; details: in vivo
Candida albicans [23] = experiment: Prodrug stability in wild type Candida albicans 10261 assessed as compound cleavage rate measured per mg of protein; format: ADME, organism-based; details: in vivo
Saccharomyces cerevisiae [24] = experiment: Prodrug stability in Saccharomyces cerevisiae ADCDR2 expressing Candida albicans CDR2 efflux pump assessed as compound cleavage rate measured per mg of protein; format: ADME, organism-based; details: in vivo
Saccharomyces cerevisiae [25] = experiment: Prodrug stability in Saccharomyces cerevisiae AD12345678 assessed as compound cleavage rate measured per mg of protein; format: ADME, organism-based; details: in vivo
Candida albicans [26] = experiment: Prodrug stability in fluconazole sensitive Candida albicans isolate Gu4 assessed as compound cleavage rate measured per mg of protein; format: ADME, organism-based; details: in vivo
Summary of the method: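 Oligopeptides were incubated with cell extracts of the yeast cells, and their hydrolytic enzymes cleaved them. The amino acids released were quantified by the Cd-ninhydrin method.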

Saccharomyces cerevisiae [27] = experiment: Drug uptake in Saccharomyces cerevisiae ADMDR1 at 50 uM pretreated for 10 mins measured after 60 mins by fluorescamine staining in presence of fluconazole; details: in vivo, 1 h
Saccharomyces cerevisiae [28] = experiment: Prodrug stability in Saccharomyces cerevisiae ADCDR1 expressing Candida albicans CDR1 efflux pump assessed as compound cleavage rate measured per mg of protein; format: ADME, organism-based; details: in vivo
Saccharomyces cerevisiae [29] = experiment: Drug uptake in Saccharomyces cerevisiae AD12345678 at 200 uM pretreated for 10 mins measured after 60 mins by fluorescamine staining in presence of fluconazole; format: ADME, organism-based; details: in vivo, 1 h
Saccharomyces cerevisiae [30] = experiment: Prodrug stability in Saccharomyces cerevisiae ADMDR1 expressing Candida albicans MDR1 efflux pump assessed as compound cleavage rate measured per mg of protein; format: ADME, organism-based; details: in vivo
Saccharomyces cerevisiae [31] = experiment: Drug uptake in Saccharomyces cerevisiae ADCDR2 at 200 uM pretreated for 10 mins measured after 60 mins by fluorescamine staining in presence of fluconazole; format: ADME, organism-based; details: in vivo, 1 h
Candida albicans [32] = experiment: Prodrug stability in fluconazole sensitive Candida albicans isolate B3 assessed as compound cleavage rate measured per mg of protein; format: ADME, organism-based; details: in vivo
Saccharomyces cerevisiae [33] = experiment: Drug uptake in Saccharomyces cerevisiae ADCDR1 at 200 uM pretreated for 10 mins measured after 60 mins by fluorescamine staining in presence of fluconazole; format: ADME, organism-based; details: in vivo, 1 h

## N[C@H]1CCC[C@H]1C(=O)O
Saccharomyces cerevisiae [1]
  MIC: 16 µg/mL (≈ 124 µM)
Saccharomyces cerevisiae [2]
  MIC: 4 µg/mL (≈ 31 µM)
Candida albicans [3]
  MIC: 1 µg/mL (≈ 7.74 µM)
Saccharomyces cerevisiae [4]
  MIC: 16 µg/mL (≈ 124 µM)
Saccharomyces cerevisiae [5]
  MIC: 256 µg/mL (≈ 1980 µM)
Saccharomyces cerevisiae [6]
  MIC: 256 µg/mL (≈ 1980 µM)
Saccharomyces cerevisiae [7]
  Drug uptake: 1.67 nmol/min/mg
Saccharomyces cerevisiae [8]
  Drug uptake: 1.85 nmol/min/mg
Candida albicans [9]
  MIC: 2 µg/mL (≈ 15.5 µM)
Candida albicans [10]
  MIC: 1 µg/mL (≈ 7.74 µM)
Saccharomyces cerevisiae [11]
  Activity: 5 µM
Saccharomyces cerevisiae [12]
  MIC: 64 µg/mL (≈ 496 µM)
Saccharomyces cerevisiae [13]
  Activity: 5 µM
Saccharomyces cerevisiae [14]
  MIC: 256 µg/mL (≈ 1980 µM)
Saccharomyces cerevisiae [15]
  MIC: 16 µg/mL (≈ 124 µM)
Saccharomyces cerevisiae [16]
  Drug uptake: 2.11 nmol/min/mg
Saccharomyces cerevisiae [17]
  MIC: 8 µg/mL (≈ 61.9 µM)
Saccharomyces cerevisiae [18]
  Drug uptake: 1.63 nmol/min/mg
Candida albicans [19]
  MIC: 8 µg/mL (≈ 61.9 µM)
Candida albicans [20]
  MIC: 4 µg/mL (≈ 31 µM)
Saccharomyces cerevisiae [21]
  MIC: 128 µg/mL (≈ 991 µM)

## CC(C)C[C@H](NC(=O)[C@@H](N)COCCN)C(=O)NCC(=O)O
Saccharomyces cerevisiae [22]
  Stability: 14 nmol/min
Candida albicans [23]
  Stability: 20 nmol/min
Saccharomyces cerevisiae [24]
  Stability: 14 nmol/min
Saccharomyces cerevisiae [25]
  Stability: 14 nmol/min
Candida albicans [26]
  Stability: 20 nmol/min
Saccharomyces cerevisiae [27]
  Drug uptake: 0.85 nmol/min/mg
Saccharomyces cerevisiae [28]
  Stability: 14 nmol/min
Saccharomyces cerevisiae [7]
  Drug uptake: 0.87 nmol/min/mg
Saccharomyces cerevisiae [29]
  Drug uptake: 0.7 nmol/min/mg
Saccharomyces cerevisiae [30]
  Stability: 14 nmol/min
Saccharomyces cerevisiae [8]
  Drug uptake: 1.31 nmol/min/mg
Saccharomyces cerevisiae [31]
  Drug uptake: 1.26 nmol/min/mg
Candida albicans [32]
  Stability: 20 nmol/min
Saccharomyces cerevisiae [16]
  Drug uptake: 1.42 nmol/min/mg
Saccharomyces cerevisiae [18]
  Drug uptake: 0.69 nmol/min/mg
Saccharomyces cerevisiae [33]
  Drug uptake: 1.32 nmol/min/mg

## C[C@H](N)C(=O)N[C@@H](C)C(=O)O (H-Ala-Ala-OH)
Saccharomyces cerevisiae [27]
  Drug uptake: 2.61 nmol/min/mg
Saccharomyces cerevisiae [7]
  Drug uptake: 2.59 nmol/min/mg
Saccharomyces cerevisiae [29]
  Drug uptake: 2.55 nmol/min/mg
Saccharomyces cerevisiae [8]
  Drug uptake: 4.08 nmol/min/mg
Saccharomyces cerevisiae [31]
  Drug uptake: 3.94 nmol/min/mg
Saccharomyces cerevisiae [16]
  Drug uptake: 4.46 nmol/min/mg
Saccharomyces cerevisiae [18]
  Drug uptake: 2.58 nmol/min/mg
Saccharomyces cerevisiae [33]
  Drug uptake: 4.2 nmol/min/mg
